Results taken from ChEMBL document CHEMBL3734648, “The synthesis of indolo[2,3-b]quinoline derivatives with a guanidine group: highly selective cytotoxic agents” (Eur J Med Chem, 2015).
Active and inactive are the calls of the source. The rule behind the calls is not given here.

What was measured:
[1] = test system: LoVo; test: Antiproliferative activity against human LoVo cells after 72 hrs by sulforhodamine B assay; type: functional, cell-based
[2] = test system: BALB/3T3; test: Cytotoxicity against mouse BALB/3T3 cells assessed as cell viability after 1 hr by sulforhodamine B assay; type: cell-based; settings: BALB/3T3, 1 h
[3] = test system: MCF7; test: Antiproliferative activity against human MCF7 cells after 72 hrs by sulforhodamine B assay; type: functional, cell-based; settings: MCF7, 72 h
[4] = Induction of DNA intercalation (unknown origin) after 24 hrs by methyl green dye displacement assay
In short: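 Compound displaces methyl green from a DNA/methyl green complex. IC50 is the concentration giving a 50% decrease in the initial absorbance of the DNA/methyl green solution. Mean ± SD, n = 3–5.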

[5] = test system: Candida albicans; test: Inhibition of biofilm formation of Candida albicans assessed as reduction in cell viability of biofilm after 24 hrs by XTT staining based spectrophotometry; type: functional; settings: read-out: ED50 (the source's name)
In short: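 Candida albicans biofilms grown in vitro in 96-well plates, then exposed to compounds, and biofilm cell viability determined. ED50 reported as mean ± SD, n = 3.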

[6] = test system: A549; test: Antiproliferative activity against human A549 cells after 72 hrs by sulforhodamine B assay; type: functional, cell-based; settings: A549, 72 h
[7] = test system: KB; test: Antiproliferative activity against human KB cells after 72 hrs by sulforhodamine B assay; type: functional, cell-based
[8] = Hemolytic activity in human RBC after 30 mins by spectrophotometry; type: ADME, cell-based, Erythrocyte; settings: for Activity: erythrocyte, 0.5 h; for HC50 at 0.5 h: human red blood cells
In short: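 Human red blood cells incubated with compound over 10^-6 to 5×10^-4 M for 30 min at 37 °C. HC50 taken as the concentration lysing 50% of cells. Mean ± SD of three individual determinations.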

[9] = test system: KB; test: Induction of apoptosis in human KB cells assessed as necrotic cells at 1 uM after 72 hrs by Annexin V/propidium iodide staining-based flow cytometry (reference value: 3.9 +/- 0.8 %); type: functional
In short: (§1)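 Apoptosis and necrosis in KB cells after 72 h exposure at 1.0 or 0.5. Staining with annexin V (AV) and propidium iodide (PI). Cells scored as live (AV−/PI−), apoptotic (AV+/PI−) or necrotic (AV+/PI+). Values as mean ± SD, compared with control cells at p ≤ 0.05.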

[10] = test system: KB; test: Induction of apoptosis in human KB cells assessed as induction of caspase-3/7 activity at 1 uM after 72 hrs by Ac-DEVD-ACC-based fluorescence assay relative to control; type: functional
In short: (§2)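 KB cells treated for 72 h at 1.0 or 0.5. Caspase-3/7 activity measured by an enzymatic assay, normalized to protein content and expressed relative to untreated control. Significance versus control at p ≤ 0.05.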

[11] = test system: KB; test: Induction of cell cycle arrest in human KB cells assessed as accumulation at G2/M phase at 0.25 uM after 72 hrs by propidium iodide staining based flow cytometry (reference value: 14.7 +/- 1.1 %); type: functional
In short: (§3)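 KB cells exposed for 72 h at […]. Cell-cycle phase distribution (G0/G1, S, G2/M) given as mean ± SD from independent experiments. Treated cells compared with control cells by Mann–Whitney U test, significance at p ≤ 0.05.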

[12] = test system: KB; test: Induction of apoptosis in human KB cells assessed as apoptotic cells at 1 uM after 72 hrs by Annexin V/propidium iodide staining-based flow cytometry (reference value: 4.8 +/- 2.4 %); type: functional; in short: as §1
[13] = test system: KB; test: Induction of mitochondrial membrane potential loss in human KB cells at 0.5 to 1 uM after 72 hrs by JC-1 staining based flow cytometric analysis; type: functional
In short: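 Mitochondrial membrane potential of KB cells read after 72 h exposure at 1.0 and 0.5. Fraction of cells with reduced potential compared with control cells, significance at p ≤ 0.05.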

[14] = test system: KB; test: Induction of apoptosis in human KB cells assessed as necrotic cells at 0.5 uM after 72 hrs by Annexin V/propidium iodide staining-based flow cytometry (reference value: 3.9 +/- 0.8 %); type: functional; in short: as §1
[15] = test system: KB; test: Induction of apoptosis in human KB cells assessed as apoptotic cells at 0.5 uM after 72 hrs by Annexin V/propidium iodide staining-based flow cytometry (reference value: 4.8 +/- 2.4 %); type: functional; in short: as §1
[16] = test system: KB; test: Induction of cell cycle arrest in human KB cells assessed as accumulation at S phase at 0.25 uM after 72 hrs by propidium iodide staining based flow cytometry (reference value: 32.1 +/- 5.4%); type: functional; in short: as §3
[17] = test system: A549; test: Selectivity index, ratio of IC50 for mouse BALB/3T3 cells to IC50 for human A549 cells; type: functional
[18] = test system: KB; test: Induction of apoptosis in human KB cells assessed as induction of caspase-3/7 activity at 0.5 uM after 72 hrs by Ac-DEVD-ACC-based fluorescence assay; type: functional, cell-based; in short: as §2
[19] = test system: KB; test: Induction of cell cycle arrest in human KB cells assessed as accumulation at S phase at 0.5 uM after 72 hrs by propidium iodide staining based flow cytometry (reference value: 32.1 +/- 5.4%); type: functional; in short: as §3
[20] = test system: KB; test: Induction of apoptosis in human KB cells assessed as live cells at 0.5 uM after 72 hrs by Annexin V/propidium iodide staining-based flow cytometry (reference value: 91.3 +/- 3.1 %); type: functional; in short: as §1
[21] = test system: KB; test: Induction of cell cycle arrest in human KB cells assessed as accumulation at G0/G1 phase at 0.25 uM after 72 hrs by propidium iodide staining based flow cytometry (reference value: 53.2 +/- 5.8%); type: functional; in short: as §3
[22] = test system: MCF7; test: Selectivity index, ratio of IC50 for mouse BALB/3T3 cells to IC50 for human MCF7 cells; type: functional
[23] = test system: KB; test: Induction of cell cycle arrest in human KB cells assessed as accumulation at S phase at 1 uM after 72 hrs by propidium iodide staining based flow cytometry (reference value: 32.1 +/- 5.4%); type: functional; in short: as §3
[24] = test system: KB; test: Induction of cell cycle arrest in human KB cells assessed as accumulation at G0/G1 phase at 1 uM after 72 hrs by propidium iodide staining based flow cytometry (reference value: 53.2 +/- 5.8%); type: functional; in short: as §3
[25] = test system: KB; test: Induction of apoptosis in human KB cells assessed as live cells at 1 uM after 72 hrs by Annexin V/propidium iodide staining-based flow cytometry (reference value: 91.3 +/- 3.1 %); type: functional; in short: as §1
[26] = test system: KB; test: Induction of cell cycle arrest in human KB cells assessed as accumulation at G0/G1 phase at 0.5 uM after 72 hrs by propidium iodide staining based flow cytometry (reference value: 53.2 +/- 5.8%); type: functional; in short: as §3
[27] = test system: KB; test: Induction of cell cycle arrest in human KB cells assessed as accumulation at G2/M phase at 0.5 uM after 72 hrs by propidium iodide staining based flow cytometry (reference value: 14.7 +/- 1.1 %); type: functional; in short: as §3
[28] = test system: KB; test: Induction of cell cycle arrest in human KB cells assessed as accumulation at G2/M phase at 1 uM after 72 hrs by propidium iodide staining based flow cytometry (reference value: 14.7 +/- 1.1 %); type: functional; in short: as §3
[29] = test system: erythrocytes (Homo sapiens); test: Hemolytic activity in human erythrocytes after 30 mins by spectrophotometry

| IC50 [1] [µM] | IC50 [3] [µM] | IC50 [4] [µM] | IC50 [6] [µM] | IC50 [7] [µM] | SMILES | IC50 [2] [µM] | EC50 [5] [µM] | also measured |
| --- | --- | --- | --- | --- | --- | --- | --- | --- |
| 0.07 | 0.52 | 150 | 0.16 | 0.72 | Cc1c2c3cc(N)ccc3nc-2n(C)c2ccccc12 | 0.54 | 41 | – |
| 0.077 | 0.33 | 125 | 0.88 | 0.86 | Cc1c2ccccc2nc2c1c1cc(N)ccc1n2CCN(C)C | 0.56 | 34.2 | – |
| 0.83 | 4.75 | 40.5 | 1.82 | 3.88 | Cc1c2c3cc(NC(=O)CNC(=N)N)ccc3nc-2n(C)c2ccccc12.Cl.Cl.Cl | 4.47 | 4.2 | Activity [8]: Dose-dependent effect; HC50 at 0.5 h [8]: 192 µM |
| 76.9 | 0.06 | 71.5 | 0.14 | 0.88 | Cc1c2c3cc(NC(=N)N)ccc3nc-2n(C)c2ccccc12.Cl.Cl | 66.4 | 197 | Activity [9]: 12.2%; fold change (FC) [10]: 5; Activity [11]: 25.3%; Activity [12]: 25.7%; Activity [13]: 11%; Activity [14]: 8.2%; Activity [15]: 43.7%; Activity [16]: 35.3%; Ratio IC50 [17]: 600; Activity [18]: Active; Activity [19]: 39.8%; Activity [20]: 41.1%; Activity [21]: 39.5%; Ratio IC50 [22]: 600; Activity [23]: 48.6%; Activity [24]: 32.8%; Activity [25]: 62.1%; Activity [26]: 29.2%; Activity [27]: 31%; Activity [28]: 18.6% |
| 0.09 | 0.75 | 80.3 | 0.74 | 1.13 | Cc1c2ccccc2nc2c1c1cc(NC(=O)CN)ccc1n2CCN(C)C.Cl.Cl.Cl | 0.61 | 74.3 | Activity [8]: Dose-dependent effect; HC50 at 0.5 h [8]: 80.3 µM |
| 9.38 | 0.81 | 101 | 3.24 | 0.87 | Cc1c2ccccc2nc2c1c1cc(NC(=N)N)ccc1n2CCN(C)C.Cl.Cl.Cl.Cl | 30 | 287 | Activity [9]: 7.5%; fold change (FC) [10]: 2; Activity [11]: 17.3%; Activity [12]: 24.4%; Activity [13]: 11%; Activity [14]: 5.9%; Activity [15]: 32.5%; Activity [16]: 31.1%; Activity [19]: 31.6%; Activity [20]: 61.5%; Activity [21]: 51.6%; Activity [23]: 46.9%; Activity [24]: 33.4%; Activity [25]: 68.1%; Activity [26]: 43.8%; Activity [27]: 24.6%; Activity [28]: 19.6% |
| – | – | 12.1 | – | – | CCOc1ccc(-c2nc3ccc(-c4nc5ccc(N6CCN(C)CC6)cc5[nH]4)cc3[nH]2)cc1 | – | – | – |
| 8.31 | 2.06 | – | 6.22 | 7.37 | Cc1c2ccccc2nc2c1c1cc(NC(=O)[C@@H]3CCCN3C(=N)N)ccc1n2CCN(C)C | 13.4 | – | – |
| 7.76 | 7.85 | – | 11 | 15.6 | Cc1c2c3cc(NC(=O)[C@@H]4CCCN4C(=N)N)ccc3nc-2n(C)c2ccccc12 | 31.9 | – | – |
| 0.82 | 2.31 | – | 1.96 | 1.23 | Cc1c2ccccc2nc2c1c1cc(NC(=O)CNC(=N)N)ccc1n2CCN(C)C | 3.55 | – | – |
| 0.06 | 0.32 | 42.2 | 0.27 | 0.38 | Cc1c2ccccc2nc2c1c1cc(NC(=O)[C@@H]3CCCN3)ccc1n2CCN(C)C | 0.36 | 25.5 | – |
| – | – | 367 | – | – | Cc1c2c3ccccc3nc-2n(C)c2ccccc12 | – | – | HC50 at 0.5 h [29]: 120 µM |
